Experimental data taken from ChEMBL document CHEMBL1158964, “Isolation and cytotoxicity of two new flavonoids from Chrysosplenium grayanum and related flavonols” (1991).
≈ marks a conversion by molar mass, not a printed value.

These molecules were tested on KB (assay: Cytotoxicity against human KB cells after 72 hrs). Conditions: read-out: ED50 (the source's name).
Format: functional
Procedure, shortened: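 KB cells kept in MEM with 5% fetal calf serum; assay run largely per NCI guidelines in 24-well plates in a CO₂ incubator. Cells assayed after 72 h by a literature procedure. ED₅₀ estimated from semi-log plots of sample concentration (μg/ml) against percent viable cells; three determinations.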
`COC(=O)c1cc(O)c(OC)c(O)c1` showed an EC50 of 8.62 µg/mL (≈ 43.5 µM).
Work on `COc1cc(-c2oc3cc(OC)c(OC)c(O)c3c(=O)c2OC)ccc1O` [CHRYSOSPLENOL B] yielded an EC50 of 7.42 µg/mL (≈ 19.8 µM).
`COc1cc(O)c2c(=O)c(OC)c(-c3cc(OC)c(OC)cc3O)oc2c1` [CHRYSOSPLENOL E] was tested, and the EC50 was > 25 µg/mL.
`COc1cc(O)c2c(=O)c(OC)c(-c3ccc(OC)c(OC)c3)oc2c1` [RETUSIN] was tested, and the EC50 was > 25 µg/mL.
`COc1cc2oc(-c3ccc(O)c(O)c3)c(OC)c(=O)c2c(O)c1OC` [CHRYSOSPLENOL D] showed an EC50 of 13.9 µg/mL (≈ 38.7 µM).
With `COc1cc(-c2oc3cc(OC)c(O)c(O)c3c(=O)c2OC)ccc1O` [CHRYSOSPLENOL C] the EC50 was 11.2 µg/mL (≈ 31.1 µM).
In the case of `COc1cc(O)c(-c2oc3cc(OC)c(OC)c(O)c3c(=O)c2OC)cc1OC` [BRICKELLIN], the EC50 is reported as > 25 µg/mL.
`COc1cc(O)c2c(=O)c(OC)c(-c3cc(O)c(OC)cc3OC)oc2c1` [CHRYSOSPLENOL G] was tested, and the EC50 was 8.61 µg/mL (≈ 23 µM).
Work on `COc1cc(O)c2c(=O)c(OC)c(-c3cc(O)c(OC)cc3O)oc2c1` [OXYAYANIN A] yielded an EC50 of 1.99 µg/mL (≈ 5.52 µM).
With `COc1cc(O)c2c(=O)c(OC)c(-c3cc(OC)c(O)cc3O)oc2c1` [CHRYSOSPLENOL F] the EC50 was > 25 µg/mL.
